# From PMC2834874 (Bioorganic & medicinal chemistry letters, 2010)
# Tests used:
# Assay type in all cases: cell-based
# M5 = biological target: T1, M5 (Homo sapiens, UniProt P08912); assay: Potentiation of ~EC20 ACh, calcium mobilization in M5 CHO cells
# T1 sequence (P08912 1-532): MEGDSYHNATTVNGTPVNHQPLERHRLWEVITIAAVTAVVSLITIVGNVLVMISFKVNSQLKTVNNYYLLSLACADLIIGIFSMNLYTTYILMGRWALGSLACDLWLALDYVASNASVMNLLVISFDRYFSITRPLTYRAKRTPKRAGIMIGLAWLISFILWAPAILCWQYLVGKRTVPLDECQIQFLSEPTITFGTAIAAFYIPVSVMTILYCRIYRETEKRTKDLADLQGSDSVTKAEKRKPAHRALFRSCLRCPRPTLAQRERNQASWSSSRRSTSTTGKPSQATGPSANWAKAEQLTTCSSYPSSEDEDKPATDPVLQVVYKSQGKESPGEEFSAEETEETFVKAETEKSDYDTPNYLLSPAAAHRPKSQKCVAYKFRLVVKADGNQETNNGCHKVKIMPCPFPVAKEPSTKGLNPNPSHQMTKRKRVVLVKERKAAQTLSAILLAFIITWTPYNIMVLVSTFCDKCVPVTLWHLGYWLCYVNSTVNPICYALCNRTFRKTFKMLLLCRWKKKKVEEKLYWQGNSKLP
# In short: (§1)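 Potentiation of an ~EC20 ACh response read as intracellular calcium mobilization in CHO cells expressing single receptor subtypes. M2 and M4 lines are co-transfected with chimeric Gqi5 to couple to calcium, while M3 and M5 lines are used directly. Data are means of independent determinations.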
# M3 = M3 (Homo sapiens, UniProt P20309); assay: Potentiation of ~EC20 ACh, calcium mobilization in M3 CHO cells
# In short: as §1
# M1 [1] = biological target: T2, M1 (Homo sapiens, UniProt P11229); assay: ACh CRC fold-shift experiments, calcium mobilization in M1 CHO cells
# T2 sequence (P11229 1-460): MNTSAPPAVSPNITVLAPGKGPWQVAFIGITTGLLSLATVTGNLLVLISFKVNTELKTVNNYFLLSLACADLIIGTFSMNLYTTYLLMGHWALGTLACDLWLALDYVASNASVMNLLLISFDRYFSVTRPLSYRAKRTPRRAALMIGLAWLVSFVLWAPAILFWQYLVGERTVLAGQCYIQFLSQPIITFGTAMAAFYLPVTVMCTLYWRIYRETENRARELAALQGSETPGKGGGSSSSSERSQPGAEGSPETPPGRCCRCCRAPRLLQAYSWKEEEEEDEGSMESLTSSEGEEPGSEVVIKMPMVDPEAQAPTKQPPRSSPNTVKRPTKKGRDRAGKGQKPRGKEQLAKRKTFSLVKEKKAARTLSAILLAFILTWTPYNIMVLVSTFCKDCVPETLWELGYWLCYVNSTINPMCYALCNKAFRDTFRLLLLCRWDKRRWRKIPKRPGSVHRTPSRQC
# In short: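 ACh concentration-response curve run alone and with the test compound at 10 μM or 30 μM. Intracellular calcium mobilization measured in CHO cells expressing M1. The fold leftward shift of the ACh curve is taken, and intrinsic allosteric agonism is recorded from the response to compound alone. Values are means of at least three independent determinations.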
# M4 = biological target: T3, M4 (Homo sapiens, UniProt P08173); assay: Potentiation of ~EC20 ACh, calcium mobilization in M4/Gqi5 CHO cells; details: up to 30 μM
# T3 sequence (P08173 1-479): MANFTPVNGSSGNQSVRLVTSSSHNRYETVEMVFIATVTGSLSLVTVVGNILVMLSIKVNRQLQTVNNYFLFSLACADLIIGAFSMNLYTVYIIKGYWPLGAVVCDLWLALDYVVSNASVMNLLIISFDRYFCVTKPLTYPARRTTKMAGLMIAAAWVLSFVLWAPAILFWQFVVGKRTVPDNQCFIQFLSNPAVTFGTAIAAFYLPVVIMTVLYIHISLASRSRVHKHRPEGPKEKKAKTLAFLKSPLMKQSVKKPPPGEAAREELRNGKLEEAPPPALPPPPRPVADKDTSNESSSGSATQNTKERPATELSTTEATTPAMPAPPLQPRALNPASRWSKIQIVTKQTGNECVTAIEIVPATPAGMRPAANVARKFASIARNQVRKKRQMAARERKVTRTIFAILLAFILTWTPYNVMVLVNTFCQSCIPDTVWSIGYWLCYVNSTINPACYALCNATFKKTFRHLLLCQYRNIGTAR
# In short: as §1
# M1 [2] = biological target: T2, M1; details: M1 EC50 ratio
# M2 = biological target: T4, M2 (Homo sapiens, UniProt P08172); assay: Potentiation of ~EC20 ACh, calcium mobilization in M2/Gqi5 CHO cells; details: up to 30 μM
# T4 sequence (P08172 1-466): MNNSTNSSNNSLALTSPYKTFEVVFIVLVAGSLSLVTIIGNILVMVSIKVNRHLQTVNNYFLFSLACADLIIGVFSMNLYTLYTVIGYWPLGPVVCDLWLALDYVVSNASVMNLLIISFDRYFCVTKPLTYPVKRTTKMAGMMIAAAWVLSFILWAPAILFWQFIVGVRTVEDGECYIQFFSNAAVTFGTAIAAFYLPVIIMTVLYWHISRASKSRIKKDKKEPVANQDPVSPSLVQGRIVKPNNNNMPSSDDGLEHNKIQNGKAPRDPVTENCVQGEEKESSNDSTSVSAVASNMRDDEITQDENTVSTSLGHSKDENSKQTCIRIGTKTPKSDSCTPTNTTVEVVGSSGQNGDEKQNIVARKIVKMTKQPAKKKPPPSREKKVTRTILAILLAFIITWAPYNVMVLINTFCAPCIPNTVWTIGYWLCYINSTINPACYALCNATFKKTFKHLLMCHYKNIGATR
# In short: as §1
# Sequence of M3 (P20309 whole entry): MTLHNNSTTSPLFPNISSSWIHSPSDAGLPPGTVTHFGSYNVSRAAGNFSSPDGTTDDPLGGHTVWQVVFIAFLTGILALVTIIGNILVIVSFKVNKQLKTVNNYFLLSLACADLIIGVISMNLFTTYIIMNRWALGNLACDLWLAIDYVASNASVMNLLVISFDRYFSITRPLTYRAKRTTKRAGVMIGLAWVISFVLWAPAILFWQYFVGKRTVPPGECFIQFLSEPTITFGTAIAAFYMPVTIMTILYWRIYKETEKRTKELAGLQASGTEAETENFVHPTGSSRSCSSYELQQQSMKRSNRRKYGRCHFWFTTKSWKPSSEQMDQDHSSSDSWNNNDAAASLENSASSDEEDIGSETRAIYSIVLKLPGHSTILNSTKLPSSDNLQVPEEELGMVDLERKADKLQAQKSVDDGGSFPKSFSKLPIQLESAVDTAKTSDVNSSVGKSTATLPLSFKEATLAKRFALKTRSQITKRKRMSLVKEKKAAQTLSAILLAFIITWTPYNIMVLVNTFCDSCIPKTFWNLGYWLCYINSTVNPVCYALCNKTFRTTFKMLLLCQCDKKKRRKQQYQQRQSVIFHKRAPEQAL
Compound,activation of M5 (M5; up to 30 μM),activation of M3 (M3; up to 30 μM),Fold-shift of the ACh CRC at M5 (M1 [1]; 30 μM compound),activation of M4 (M4),increase in potency over VU0365137 (9a) (M1 [2]),activation of M2 (M2),selectivity versus M5 (M5; CRC in presence of ~EC20 ACh),selectivity versus M3 (M3; CRC in presence of ~EC20 ACh),Fold-shift of the ACh CRC at M5 (M1 [1]; 10 μM compound),"intrinsic allosteric agonism (M1 [1]; M1 fold-shift experiment, at 30 μM) [%]"
Cn1cc(-c2ccc(CN3C(=O)C(=O)c4ccccc43)c(F)c2)cn1 [Compound 12a],minimal/no activation,minimal/no activation,approximately 3 fold,minimal/no activation,three-fold increase,minimal/no activation,,,,
Cn1cc(-c2ccc(CN3C(=O)C(=O)c4ccccc43)cc2)cn1 [Compound 9a],,,,,,,good selectivity,good selectivity,approximately 5 fold,~30
